Laboratory results taken from ChEMBL document CHEMBL1157565, “Discovery of 1-[3-(4-bromo-2-methyl-2h-pyrazol-3-yl)-4-methoxyphenyl]-3-(2,4-difluorophenyl)urea (nelotanserin) and related 5-hydroxytryptamine2A inverse agonists for the treatment of insomnia” (J Med Chem, 2010).
Active and inactive are the calls of the source. No cut-off for these calls is given here.

Experiments:
[1] = molecular target: T1, 5-hydroxytryptamine receptor 2A (Homo sapiens, UniProt P28223); experiment: Displacement of [3H]DOI from human recombinant 5HT2A receptor expressed in HEK293 cells by scintillation counting; format: cell-based; conditions: in the assay text read “[125I]DOI” for “[3H]DOI”
T1 sequence (P28223 whole entry): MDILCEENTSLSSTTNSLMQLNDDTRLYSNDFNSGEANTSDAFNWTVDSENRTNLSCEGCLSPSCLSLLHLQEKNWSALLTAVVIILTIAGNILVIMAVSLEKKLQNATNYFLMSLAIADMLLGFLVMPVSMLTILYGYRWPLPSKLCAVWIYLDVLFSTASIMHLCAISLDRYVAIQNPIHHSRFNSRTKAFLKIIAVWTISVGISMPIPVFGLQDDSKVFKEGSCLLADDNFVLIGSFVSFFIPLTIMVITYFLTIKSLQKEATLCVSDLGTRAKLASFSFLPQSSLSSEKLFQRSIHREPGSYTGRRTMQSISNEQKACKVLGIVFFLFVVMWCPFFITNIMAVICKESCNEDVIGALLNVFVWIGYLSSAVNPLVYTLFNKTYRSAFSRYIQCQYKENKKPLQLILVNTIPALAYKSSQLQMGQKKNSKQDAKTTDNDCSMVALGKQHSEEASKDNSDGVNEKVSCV
Summary of the method: (§1)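 Crude membranes (5-25 μg protein) from HEK293 cells stably expressing human 5-HT2A or 5-HT2C. Radioligand [125I]DOI at 0.5 nM final; 10 μM cold DOI defines nonspecific binding. Buffer 20 mM HEPES pH 7.4, 10 mM MgCl2; 1 h at room temperature. Eight concentrations (1 pM–10 μM), each in triplicate. Vacuum filtration on GF/C, Tris wash, scintillation counting; pKi.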

[2] = molecular target: T2, 5-hydroxytryptamine receptor 2C (Homo sapiens, UniProt P28335); experiment: Displacement of [125I]DOI from human recombinant 5HT2C receptor expressed in HEK293 cells by scintillation counting
T2 sequence (P28335 whole entry): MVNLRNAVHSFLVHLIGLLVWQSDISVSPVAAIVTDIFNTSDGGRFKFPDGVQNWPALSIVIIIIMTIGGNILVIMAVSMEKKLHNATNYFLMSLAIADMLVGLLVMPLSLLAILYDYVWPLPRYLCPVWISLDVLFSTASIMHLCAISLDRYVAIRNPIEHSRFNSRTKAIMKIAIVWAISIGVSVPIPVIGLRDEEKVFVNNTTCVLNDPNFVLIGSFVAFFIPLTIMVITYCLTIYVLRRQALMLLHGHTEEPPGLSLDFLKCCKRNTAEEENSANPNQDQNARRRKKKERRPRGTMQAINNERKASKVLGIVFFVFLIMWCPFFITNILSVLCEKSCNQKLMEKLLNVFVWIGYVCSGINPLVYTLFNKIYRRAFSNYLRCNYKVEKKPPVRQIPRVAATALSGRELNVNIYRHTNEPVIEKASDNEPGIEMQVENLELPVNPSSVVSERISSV

[3] = molecular target: T1, 5-hydroxytryptamine receptor 2A; experiment: Activity at human 5HT2A receptor expressed in HEK293 cells assessed as [3H]inositol phosphate production by scintillation counting; format: functional, cell-based
Summary of the method: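 HEK-293 cells transiently transfected with a mutated, constitutively active h5-HT2A receptor, labeled 18 h with […] [3H]myoinositol in serum- and myoinositol-free DMEM. Then 3 h at 37 °C in HBSS with LiCl (10 mM final), pargyline and compound. Lysis with ice-cold 0.1 M formic acid; total [3H]IP separated on AG1-X8 resin and counted by scintillation. Inverse-agonist pIC50.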

[4] = molecular target: T2, 5-hydroxytryptamine receptor 2C; experiment: Displacement of [3H]DOI from human recombinant 5HT2C receptor expressed in HEK293 cells by scintillation counting; format: cell-based; conditions: in the assay text read “[125I]DOI” for “[3H]DOI”; summary of the method: as §1
[5] = molecular target: T1, 5-hydroxytryptamine receptor 2A; experiment: Displacement of [125I]DOI from human recombinant 5HT2A receptor expressed in HEK293 cells by scintillation counting
Rattus norvegicus [6] = experiment: Effect on behavioral activity in Wistar rat assessed as decrease in number of non-rapid eye movement bouts at 1.4 mg/kg, po after 2 hrs; format: functional, organism-based; set-up: dose 1.4 mg/kg
Summary of the method: (§2)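 Male Wistar rats (300 ± 25 g) implanted for continuous EEG/EMG recording, 1 week recovery. Repeated-measures design: each rat received each treatment, including 80% Tween-80 vehicle, in random order by oral gavage. Non-REM sleep parameters scored hourly after dosing; at least five rats per compound.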

[7] = Tmax in Wistar rat at 1.4 mg/kg, po; format: ADME, organism-based; set-up: dose 1.4 mg/kg, route oral; conditions: in vivo
Summary of the method: (§3)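 Male Wistar rats, fasted overnight, single oral dose in 80% Tween-80/20% water. Jugular vein blood sampled serially over 24 h ([…]); sodium-heparin plasma stored at -70 °C, quantified by HPLC/MS/MS (LLOQ 1 ng/mL, ULOQ 2000 ng/mL). n = 2-3 animals; noncompartmental analysis; values as mean ± SD.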

[8] = Cmax in Wistar rat at 1.4 mg/kg, po; format: ADME, organism-based; set-up: dose 1.4 mg/kg, route oral; conditions: in vivo; summary of the method: as §3
[9] = Half life in Wistar rat at 1.4 mg/kg, po; format: ADME, organism-based; set-up: dose 1.4 mg/kg, route oral; conditions: in vivo; summary of the method: as §3
[10] = AUC (0 to infinity) in Wistar rat at 1.4 mg/kg, po; format: ADME, organism-based; set-up: time infinity, dose 1.4 mg/kg, route oral; conditions: plasma; summary of the method: as §3
Rattus norvegicus [11] = experiment: Effect on behavioral activity in po dosed Sprague-Dawley rat assessed as reversal of DOI-induced inhibition of rearing behavior; format: functional
Summary of the method: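 Adult male Sprague-Dawley rats dosed orally with compound 45 min before DOI (0.3 mg/kg), which lowers rearing. Fifteen minutes later, rearing recorded in photocell-monitored locomotor activity cages. A dose-response curve for reversal of DOI-induced rearing decrease yields an ED50.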

Rattus norvegicus [12] = experiment: Effect on behavioral activity in Wistar rat assessed as increase in non-rapid eye movement delta power at 1.4 mg/kg, po after 4 hrs; format: functional, organism-based; set-up: dose 1.4 mg/kg; summary of the method: as §2
Rattus norvegicus [13] = experiment: Effect on behavioral activity in Wistar rat assessed as increase in non-rapid eye movement bout length at 1.4 mg/kg, po after 1 hrs; format: functional, organism-based; set-up: dose 1.4 mg/kg; summary of the method: as §2
[14] = molecular target: 5-hydroxytryptamine receptor 2A (Rattus norvegicus, UniProt P14842); experiment: Displacement of [125I]DOI from rat recombinant 5HT2A receptor by scintillation counting
Sequence of 5-hydroxytryptamine receptor 2A (Rattus norvegicus, UniProt P14842) (P14842 whole entry): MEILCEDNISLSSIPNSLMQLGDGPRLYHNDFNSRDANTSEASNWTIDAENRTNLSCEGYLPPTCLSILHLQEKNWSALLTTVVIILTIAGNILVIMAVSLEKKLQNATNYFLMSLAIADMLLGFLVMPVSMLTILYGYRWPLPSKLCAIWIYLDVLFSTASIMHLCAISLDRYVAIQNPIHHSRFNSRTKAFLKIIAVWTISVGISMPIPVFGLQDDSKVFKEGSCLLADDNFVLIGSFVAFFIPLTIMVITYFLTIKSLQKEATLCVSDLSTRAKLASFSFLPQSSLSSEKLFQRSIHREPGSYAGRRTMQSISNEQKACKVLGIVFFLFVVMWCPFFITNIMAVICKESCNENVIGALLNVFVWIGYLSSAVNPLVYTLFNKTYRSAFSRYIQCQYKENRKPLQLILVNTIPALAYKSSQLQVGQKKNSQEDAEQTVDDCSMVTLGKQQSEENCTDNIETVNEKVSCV

| Ki [1] [nM] | Ki [2] [nM] | IC50 ([3]; read-out: pIC50 (converted)) [nM] | Ki [4] [nM] | Ki [5] [nM] | Structure (SMILES) | further results |
| --- | --- | --- | --- | --- | --- | --- |
| 1 | 398 |  |  |  | COc1ccc(NC(=O)Nc2ccccc2F)cc1-c1c(Br)cnn1C |  |
|  |  | 1 | 158 |  | COc1ccc(NC(=O)Nc2ccc(Cl)cc2)cc1-c1ccnn1C |  |
|  |  | 1.26 | 15.8 | 0.316 | COc1ccc(NC(=O)Nc2cc(F)cc(F)c2)cc1-c1c(Br)cnn1C |  |
| 0.251 |  | 0.501 | 25.1 |  | COc1ccc(NC(=O)Nc2ccc(F)c(F)c2)cc1-c1c(Cl)cnn1C |  |
| 20 |  | 12.6 | 251 |  | Cn1ncc(Br)c1-c1cc(NC(=O)Nc2ccc(Cl)cc2)ccc1OCc1ccc(Cl)cc1 |  |
| 5.01 |  | 7.94 | 158 |  | Cn1ncc(Br)c1-c1cc(NC(=O)Nc2ccc(Cl)cc2)ccc1OCc1ccccc1 |  |
| 0.251 |  | 0.398 | 15.8 |  | COc1ccc(NC(=O)Nc2cccc(Cl)c2)cc1-c1c(Br)cnn1C |  |
| 1.58 | 398 | 50.1 |  |  | COc1ccc(NC(=O)Nc2ccc(N(C)C)cc2)cc1-c1c(Br)cnn1C |  |
| 1.26 | 398 | 2.51 |  |  | COc1ccc(NC(=O)Nc2ccc(F)c(F)c2)cc1-c1c(F)cnn1C |  |
|  |  | 0.398 | 15.8 | 0.398 | COc1ccc(NC(=O)Nc2cccc(C(F)(F)F)c2)cc1-c1c(Br)cnn1C |  |
|  | 39.8 | 0.794 |  | 0.316 | COc1ccc(NC(=O)Nc2cccc(F)c2)cc1-c1c(Br)cnn1C |  |
|  |  | 0.631 | 158 | 0.631 | COc1ccc(NC(=O)Nc2ccc(F)cc2F)cc1-c1c(Br)cnn1C [NELOTANSERIN] | Activity (Rattus norvegicus [6]): Active; Tmax [7]: 3 h; Cmax [8]: 44 ng/mL; half-life [9]: 180 min; AUC(0-inf) [10]: 298 ng·h/mL; ED50 (Rattus norvegicus [11]): 0.7 mg/kg; Activity (Rattus norvegicus [12]): Active; Activity (Rattus norvegicus [13]): Active; Ki [14]: 5.01 nM |
|  | 3.98 | 1.58 |  | 0.316 | COc1ccc(NC(=O)Nc2ccc(C(F)(F)F)cc2)cc1-c1c(Br)cnn1C |  |
| 0.501 |  | 0.398 | 126 |  | COc1ccc(NC(=O)Nc2ccc(OC)c(-c3c(Br)cnn3C)c2)cc1 |  |
|  | 316 | 1 |  | 0.631 | COc1ccc(NC(=O)Nc2ccc(F)cc2F)cc1-c1c(Cl)cnn1C |  |
|  |  |  | 50.1 | 0.398 | Cn1ncc(Br)c1-c1cc(NC(=O)Nc2ccc(Cl)cc2)ccc1O |  |
|  |  |  |  |  | Cn1ncc(Br)c1-c1cccc(NC(=O)Nc2ccc(Cl)cc2)c1 | IC50 [3]: 19 nM |
| 0.251 | 3.98 | 1 |  |  | COc1ccc(NC(=O)Nc2ccc(F)cc2)cc1-c1c(Br)cnn1C(C)C |  |
